Screens (PubChem BioAssay)
Rows were chosen to be rich in hits. Some 1% of all compounds tested hit in one or more screens of this group.
eIF2B yeast act – GCN4-lacZ reporter reduction in eIF2B-epsilon mutant yeast, primary screen, S. cerevisiae, eIF2B-epsilon R284H, Beta-Glo luminescence; actives 0.91% (n = 27,000); inhibition, % at 25 µM (by protocol);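 active means mutant luminescence inhibited past about 50% while wild type luminescence and mutant growth stay under set limits, limit read from the data; inconclusive means mutant versus wild type luminescence inhibition gap past a set limit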
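Material – yeast eIF2B-epsilon R284H mutant carrying GCN4–beta-galactosidase fusion · Medium – YPD yeast growth medium · Compound – one concentration, 25 µM, 0.25% DMSO · Times – 16 h at 30 °C exposure · Signal – Beta-Glo luminescence plus absorbance at 595 nm · Read-out – % inhibition of reporter signal and growth versus controls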
Yeast growth tox – yeast growth toxicity, wild-type and mutant, primary screen, cytotoxicity control for eIF2B function restoration project, wild-type and eIF2Bepsilon R284H mutant, A595 | S. cerevisiae wild-type growth, A595 turbidity, 16 h | growth inhibition, % at 25 µM (by protocol) | actives 0.3% (n = 30,000) | AID 685, 2007;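 active means mutant and wild-type yeast strains alike exhibit over 30% growth inhibition; inconclusive means a strain exceeds 50% while the second remains under 30%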;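 further: 0% = untreated cell controls and 100% = YPD media blanks without cells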
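system = S. cerevisiae wild-type or eIF2Bepsilon-R284H mutant strain | buffer or medium = YPD medium | dosing = one dose, 25 µM compound, 0.2% DMSO | schedule = 16 h at 30 °C | measured by = A595 turbidity | evaluation = growth inhibition (%) versus cell controls and blanks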
* marks the source's active call; other numbers are inactive results; ? = inconclusive; · = not tested or not shown; ! = not confirmed by another sample.

SMILES | eIF2B yeast act | Yeast growth tox
COc1cccc(-c2nnc(-c3ccc(C(F)(F)F)cc3)o2)c1 | -30.0 | -2.6
NS(=O)(=O)c1ccc(NC(=O)C2COc3ccccc3O2)cc1 (stereo not drawn) | · | -2.7
Cc1ccc(-c2cc3nc(-c4ccccc4)cc(N4CCOCC4)n3n2)cc1 | · | -30.3
Brc1cnc(N2CCOCC2)nc1N1CCCCC1 | 30.2 | 9.2
CCOC(=O)C1=C(N)N2C(=O)C(C)SC2=C(C(=O)OC)C1c1ccccc1OC (stereo not drawn) | · | 68.7*
COc1cccc(/C=C/C(=O)c2c(O)cc(C)oc2=O)c1O | 24.8 | 33.9*
Cc1ccc(Cn2nnnc2CN2CCC(O)(c3ccc(F)cc3)CC2)cc1 | 69.3* | 2.3
O=C(CSc1nnc(-c2ccco2)o1)NC(=O)Cc1ccccc1 | 23.9 | 7.8
CCn1c(Sc2nc(C)nc3scc(-c4cccs4)c23)n[nH]c1=O | 40.8 | 46.2*
COC(=O)c1cc2nc(-c3ccc(OC)cc3)cc(C(F)(F)F)n2n1 | -11.3 | -16.6
Cc1csc(NC(=O)CSc2nc(C)cs2)n1 | 15.9 | 10.2
O=C(Nc1ccc(N2CCOCC2)cc1)c1ccncc1 | -13.1 | ·
CCn1c(CNc2nc3ccccc3n2C(C)C)nc2ccccc21 | 53.2* | 8.3
COc1ccc(C2Oc3ccccc3N2C(C)=O)cc1 (stereo not drawn) | 0.2 | -34.0
CN1CCC(=NNC(=O)C(=O)NC2CCCC2)CC1 | 29.2 | 20.7
CC(C)C(=O)N(c1ccc(F)cc1)C1C=CS(=O)(=O)C1 (stereo not drawn) | 22.7 | 25.3
C=CCSc1nnc2c(n1)OC(c1cccnc1)N(C(C)=O)c1ccccc1-2 (stereo not drawn) | 54.6* | -8.9
Cc1ccc(-n2c(C)c3c(C)nnc(C)c3c2C)cc1 | 19.8 | 17.0
Cc1ccc(S(=O)(=O)NCCC(=O)O)cc1 | 34.6 | 15.8
Cc1cccc(N2CCCn3c2nc2c3c(=O)n(CC(=O)OCc3ccccc3)c(=O)n2C)c1 | 23.9 | 11.8
CCOC(=O)C(C)c1nc2ccccc2[nH]c1=O (stereo not drawn) | 33.0 | 7.9
OC(Cn1cncn1)(c1ccccc1)c1ccccc1 | · | 85.8*
Cc1cc(C)n(S(=O)(=O)c2cc(C(=O)O)c(Cl)cc2Cl)n1 | -4.8 | -3.2
CC(C)c1ccc2c(c1)C1(NN=C(c3ccccc3)S1)C(=O)N2 (stereo not drawn) | -2.1 | 6.7
C=CCc1c(C)c(C#N)c2nc3ccccc3n2c1NCCN(C)C | 94.7 | 95.5*
SMILES | eIF2B yeast act | Yeast growth tox
COc1ccc(/C(N)=N/OC(=O)c2cccc([N+](=O)[O-])c2)cc1 | 15.6 | 0.4
CCOc1ccc(N2CCCCn3c2nc2c3c(=O)[nH]c(=O)n2C)cc1 | 1.2 | ·
c1ccc(CN2CCN(c3nc(N4CCOCC4)c4ccccc4n3)CC2)cc1 | 7.4 | 8.3
Cc1cccc(OCc2nnc(NC(=O)c3cccs3)s2)c1 | -25.6 | 5.5
O=C(NC1CC2CCCC(C1)N2C(=O)Nc1ccccc1)c1ccncc1 (stereo not drawn) | 15.2 | -0.8
CCCOCC1CC2(CC(C)(c3csc(N)n3)OC2=O)C(=O)O1 (stereo not drawn) | 61.2* | ·
CC(C)CNC(=O)c1cc2nc(C3CC3)cc(C(F)(F)F)n2n1 | 56.8* | 8.9
CCc1nc(N2CCOCC2)c(C#N)c2c1CCCC2 | -3.2 | 10.3
N#Cc1c(N2CCOCC2)nc(-c2ccco2)c2c1CCCC2 | 57.0* | -3.1
Cc1cc2ncc(C(=O)Nc3ccccc3)c(C)n2n1 | 51.9* | 4.5
CCOC(=O)C1=C(CNCc2ccc(C)cc2)NC(=O)NC1c1ccc(OC)cc1 (stereo not drawn) | -5.7 | -15.1
COC(=O)C(CC(=O)c1ccc(Br)cc1)n1ccnc1 (stereo not drawn) | -10.0 | 33.5*
CCn1nnnc1SCC(=O)Nc1sc(C)c(C)c1C#N | 5.0 | -5.2
Clc1ccc(Cl)c(-c2ccc(/C=N/c3ncn[nH]3)o2)c1 | -25.9 | 3.2
CCn1c(CNc2ccccc2Cl)nnc1SCC(=O)OC1CCCCC1 | · | 0.8
Cc1ccn(C(=O)c2cc3ccccc3oc2=O)n1 | 17.7 | 2.6
CC1C2=C(CCCC2=O)N(c2cccc3ccccc23)C2=C1C(=O)CCC2 | 33.7 | 4.3
Brc1cnn(-c2nc(N3CCOCC3)nc(N3CCOCC3)n2)c1 | 51.6* | -17.6
COc1ccccc1-n1c(SCC(=O)Nc2cccc3ccccc23)nc(O)cc1=O | · | 21.7
O=C(Nc1nnc(SCC(=O)N2CCCCC2)s1)c1cccs1 | 35.6 | -7.0
O=C(C1CCCN(Cc2ccccc2)C1)N1CCCCC1 (stereo not drawn) | 11.6 | 9.6
Cn1c(SC2C(=O)CC(C)(C)CC2=O)nnc1-c1ccco1 | 60.3* | 5.3
CC(C)COC(=O)Cc1c(O)c2ccccc2[nH]c1=O | 16.7 | 3.5
CC(C)NC(=O)CCNS(=O)(=O)c1ccc(Br)cc1 | 82.8* | -8.6
Cc1cc(C)n(CC(O)CN2C(=O)NC(C)(C)C2=O)n1 (stereo not drawn) | -11.9 | -0.4
SMILES | eIF2B yeast act | Yeast growth tox
Cc1ccccc1OCc1nc2c3cnn(C)c3ncn2n1 | 54.7* | -14.5
COC(=O)Nc1cc(C(F)(F)F)ccc1N1CCN(c2ccccc2)CC1 | 2.0 | 8.2
C=CCOC(=O)C1=C(C)Nc2nc3ccccc3n2C1c1ccncc1 (stereo not drawn) | 63.1* | -17.9
COc1cc(C(=S)N2CCCC2)cc(OC)c1O | 56.8* | -9.7
CCOCC(=O)Nc1ccc(F)c(F)c1 | 12.3 | 0.3
COc1ccccc1NC(=O)c1oc2ccccc2c1NC(=O)c1cc(OC)c(OC)c(OC)c1 | 63.2* | -44.0
CC(Oc1ccccc1)C(=O)OCC(=O)NC(=O)NCc1ccco1 (stereo not drawn) | 24.0 | 4.5
CCc1c(C)c(C#N)c2nc3ccccc3n2c1NCc1ccco1 | · | 22.3
O=C(O)c1ccc(CSc2n[nH]c(-c3ccco3)n2)cc1 | 66.7* | -13.3
COc1ccc(CC(=O)NC2CCN(CC(=O)N3CCCc4ccccc43)CC2)cc1OC | 14.1 | 4.0
CCC1=[N+](C)CCn2c(C)ccc21 | 5.9 | 1.1
COc1ccccc1NC(=O)c1ccccc1SC | 14.1 | 4.6
Fc1cccc(-c2cc3nc(-c4ccccc4)cc(N4CCC5(CC4)OCCO5)n3n2)c1 | -2.0 | ·
CCc1nnc(N2C(=O)c3cccc4cccc(c34)C2=O)s1 | 7.0 | 13.8
CCOC(=O)c1c(N)nn(C(C)=O)c1-c1ccccc1 | 53.8* | -2.9
CN(C1CCCCC1)S(=O)(=O)c1ccc(NC(=O)C2CCCCC2C(=O)O)cc1 (stereo not drawn) | · | -7.1
c1ccc2oc(CCc3nc4ccccc4o3)nc2c1 | 17.8 | 12.6
Cc1cccc(Cn2cnc3c(nnn3Cc3ccc(Cl)cc3)c2=O)c1 | 59.5* | -15.8
Cc1cc(=O)oc2ccc(OCC(=O)N3CCc4ccccc43)cc12 | 50.1* | 5.5
Cc1c(Cl)cccc1NC(=O)CC(NCCN1CCOCC1)C(=O)O (stereo not drawn) | 19.3 | 1.2
O=C(O)c1ccc(OCc2occc2C(=O)O)cc1 | 12.6 | -2.1
